The source made the active and inactive calls. The calls are words filed in the database; no cut-off is given here.

In experiment [1] the target is Endoplasmic reticulum aminopeptidase 2 (Homo sapiens) (UniProt Q6P179). The experiment can be described thus: Inhibition of human recombinant L-RAP at 200 uM by HxBPyne probe-based competitive activity based protein profiling assay in presence of 5 uM HxBpane competitor. The method in brief:
(§1)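 Recombinant enzyme at 0.5 μM final in mouse liver soluble proteome (1 mg protein/mL in PBS). HxBPyne probe cocktail 0.5 μM total final, with inhibitor 200 μM or DMSO. Preincubated 30 min on ice, then UV 365 nm for 1 h on ice. Rhodamine-azide click chemistry, 1 h RT in dark. SDS-PAGE with in-gel fluorescence; band intensity given as % of DMSO control.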

For experiment [2], the target named is 72 kDa type IV collagenase (Homo sapiens) (UniProt P08253). The experiment can be described thus: Inhibition of human recombinant MMP2 at 200 uM by HxBPyne probe-based competitive activity based protein profiling assay in presence of 5 uM HxBpane competitor. The gist of the method:
as §1

Experiment [3] has as its target Macrophage metalloelastase (Homo sapiens) (UniProt P39900). The experiment can be described thus: Inhibition of human recombinant MMP12 at 200 uM by HxBPyne probe-based competitive activity based protein profiling assay in presence of 5 uM HxBpane competitor. The gist of the method:
as §1

The target in experiment [4] is T1, Disintegrin and metalloproteinase domain-containing protein 8 (Homo sapiens) (UniProt P78325).
T1 sequence (whole entry): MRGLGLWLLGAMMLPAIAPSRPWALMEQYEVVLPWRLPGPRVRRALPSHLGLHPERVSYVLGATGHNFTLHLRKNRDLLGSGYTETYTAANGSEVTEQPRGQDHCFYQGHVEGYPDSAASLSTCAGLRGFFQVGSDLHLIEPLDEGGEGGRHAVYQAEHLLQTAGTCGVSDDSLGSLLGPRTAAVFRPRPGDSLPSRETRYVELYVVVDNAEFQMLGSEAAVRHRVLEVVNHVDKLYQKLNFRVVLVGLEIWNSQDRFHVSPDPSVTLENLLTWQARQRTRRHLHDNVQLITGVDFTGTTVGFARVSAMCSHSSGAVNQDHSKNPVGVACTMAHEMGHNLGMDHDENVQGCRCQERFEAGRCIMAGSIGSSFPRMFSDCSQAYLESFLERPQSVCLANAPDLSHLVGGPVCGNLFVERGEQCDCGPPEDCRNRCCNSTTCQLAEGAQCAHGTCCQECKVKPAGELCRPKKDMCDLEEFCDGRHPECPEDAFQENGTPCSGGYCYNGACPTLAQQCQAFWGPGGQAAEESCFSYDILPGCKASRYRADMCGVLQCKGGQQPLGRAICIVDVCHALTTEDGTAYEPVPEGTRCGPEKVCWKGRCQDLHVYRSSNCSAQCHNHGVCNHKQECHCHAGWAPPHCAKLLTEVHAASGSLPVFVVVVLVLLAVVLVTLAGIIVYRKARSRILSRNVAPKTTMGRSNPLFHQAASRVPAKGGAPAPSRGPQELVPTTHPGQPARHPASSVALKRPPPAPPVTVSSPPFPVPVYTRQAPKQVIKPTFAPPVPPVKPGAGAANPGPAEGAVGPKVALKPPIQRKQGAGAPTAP
The experiment can be described thus: Inhibition of human recombinant ADAM8 at 200 uM by HxBPyne probe-based competitive activity based protein profiling assay in presence of 5 uM HxBpane competitor. The gist of the method:
as §1

Experiment [5] addresses T2, Stromelysin-3 (Homo sapiens) (UniProt P24347).
T2 sequence (whole entry): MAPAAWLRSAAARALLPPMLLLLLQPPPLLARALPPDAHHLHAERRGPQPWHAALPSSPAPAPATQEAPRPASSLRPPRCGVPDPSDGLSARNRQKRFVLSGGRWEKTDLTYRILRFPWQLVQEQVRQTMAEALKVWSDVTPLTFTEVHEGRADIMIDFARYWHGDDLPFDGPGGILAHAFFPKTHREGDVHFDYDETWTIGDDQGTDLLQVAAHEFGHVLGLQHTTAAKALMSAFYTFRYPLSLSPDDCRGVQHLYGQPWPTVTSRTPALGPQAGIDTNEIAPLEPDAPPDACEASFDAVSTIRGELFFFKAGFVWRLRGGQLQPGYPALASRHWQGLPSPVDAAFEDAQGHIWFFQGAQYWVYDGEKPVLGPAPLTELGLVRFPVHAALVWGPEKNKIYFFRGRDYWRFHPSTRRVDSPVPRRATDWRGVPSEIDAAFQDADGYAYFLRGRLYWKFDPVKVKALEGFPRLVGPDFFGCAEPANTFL
The experiment can be described thus: Inhibition of human recombinant MMP11 at 200 uM by HxBPyne probe-based competitive activity based protein profiling assay in presence of 5 uM HxBpane competitor. The gist of the method: as §1

Experiment [6] deals with Matrix metalloproteinase-16 (Homo sapiens) (UniProt P51512). The experiment can be described thus: Inhibition of human recombinant MMP16 at 200 uM by HxBPyne probe-based competitive activity based protein profiling assay in presence of 5 uM HxBpane competitor. The method in brief:
as §1

The target of experiment [7] is T3, Matrix metalloproteinase-9 (Homo sapiens, UniProt P14780). The experiment can be described thus: Inhibition of human recombinant MMP9 by fluorogenic substrate assay. The method in brief:
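Enzyme (MMP8 6 nM, MMP9 2 nM, MMP13 1.5 nM final) preincubated with inhibitor 30 min in 50 mM HEPES pH 7.5, 10 mM CaCl2, 0.05% Brij-35, at RT. Mca-PLGL-Dpa-AR-NH2 added at 5 μM; fluorescence (ex 328/em 393 nm) read each minute for 10 min. Initial rates by linear least squares; IC50 from variable-slope sigmoidal fit. Triplicate; mean with 95% CI.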

For experiment [8], the target named is Disintegrin and metalloproteinase domain-containing protein 17 (Homo sapiens) (UniProt P78536). The experiment can be described thus: Inhibition of human recombinant ADAM17 at 200 uM by HxBPyne probe-based competitive activity based protein profiling assay in presence of 5 uM HxBpane competitor. The method in brief:
as §1

Experiment [9] deals with Angiotensin-converting enzyme 2 (Homo sapiens) (UniProt Q9BYF1). The experiment can be described thus: Inhibition of human recombinant ACE2 at 200 uM by HxBPyne probe-based competitive activity based protein profiling assay in presence of 200 uM HxBpane competitor. The gist of the method: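 Metalloprotease at 1.6 μM final in PBS, without liver proteome. HxBPyne probe cocktail 20 μM final, with inhibitor 200 μM or DMSO. Preincubated 30 min on ice, then irradiated 365 nm for 1 h on ice. Rhodamine-azide click chemistry, then SDS-PAGE and in-gel fluorescence scanning. Integrated band intensity expressed as % of DMSO control.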

Experiment [10] concerns the target T3, Matrix metalloproteinase-9. Description: Inhibition of human recombinant MMP9 at 200 uM by HxBP-Rh probe-based competitive activity based protein profiling assay in presence of 200 uM HxBP-alkyne. The method in brief: (§2)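 Enzyme 0.5 μM final, in PBS (ADAMTS4, neprilysin) or in 1 mg/mL mouse liver soluble proteome (MMP9). HxBP-Rh probe 0.5 μM final with 200 μM inhibitor or DMSO. Preincubated 30 min on ice, UV 365 nm 1 h on ice. Deglycosylated with PNGase F, then SDS-PAGE with fluorescence scanning. Activity given relative to DMSO control.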

For experiment [11], the target named is Neprilysin (Homo sapiens) (UniProt P08473). The experiment can be described thus: Inhibition of human recombinant neprilysin at 200 uM by HxBP-Rh probe-based competitive activity based protein profiling assay in presence of 200 uM HxBP-alkyne. The gist of the method:
as §2

T3 sequence (P14780 whole entry): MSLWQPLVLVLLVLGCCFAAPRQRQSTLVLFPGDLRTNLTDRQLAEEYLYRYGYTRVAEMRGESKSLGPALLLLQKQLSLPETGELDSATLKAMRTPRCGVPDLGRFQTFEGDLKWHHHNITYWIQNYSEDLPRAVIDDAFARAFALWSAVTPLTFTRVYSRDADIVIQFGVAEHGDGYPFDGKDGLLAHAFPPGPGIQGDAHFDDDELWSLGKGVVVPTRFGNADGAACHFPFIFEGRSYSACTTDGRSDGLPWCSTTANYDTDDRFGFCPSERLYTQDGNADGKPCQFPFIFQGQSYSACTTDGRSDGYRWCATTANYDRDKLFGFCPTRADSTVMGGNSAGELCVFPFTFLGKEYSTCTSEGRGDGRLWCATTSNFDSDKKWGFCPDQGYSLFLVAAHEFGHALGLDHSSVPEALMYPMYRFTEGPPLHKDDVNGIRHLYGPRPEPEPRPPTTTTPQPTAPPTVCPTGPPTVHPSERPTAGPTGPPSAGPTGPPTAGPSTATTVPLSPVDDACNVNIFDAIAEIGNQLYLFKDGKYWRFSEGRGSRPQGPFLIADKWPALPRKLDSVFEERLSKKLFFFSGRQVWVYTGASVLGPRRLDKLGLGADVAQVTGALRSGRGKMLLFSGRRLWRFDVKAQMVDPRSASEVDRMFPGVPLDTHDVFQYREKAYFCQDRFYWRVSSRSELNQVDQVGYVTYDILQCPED
Sequence of Endoplasmic reticulum aminopeptidase 2 (Homo sapiens) (Q6P179 whole entry): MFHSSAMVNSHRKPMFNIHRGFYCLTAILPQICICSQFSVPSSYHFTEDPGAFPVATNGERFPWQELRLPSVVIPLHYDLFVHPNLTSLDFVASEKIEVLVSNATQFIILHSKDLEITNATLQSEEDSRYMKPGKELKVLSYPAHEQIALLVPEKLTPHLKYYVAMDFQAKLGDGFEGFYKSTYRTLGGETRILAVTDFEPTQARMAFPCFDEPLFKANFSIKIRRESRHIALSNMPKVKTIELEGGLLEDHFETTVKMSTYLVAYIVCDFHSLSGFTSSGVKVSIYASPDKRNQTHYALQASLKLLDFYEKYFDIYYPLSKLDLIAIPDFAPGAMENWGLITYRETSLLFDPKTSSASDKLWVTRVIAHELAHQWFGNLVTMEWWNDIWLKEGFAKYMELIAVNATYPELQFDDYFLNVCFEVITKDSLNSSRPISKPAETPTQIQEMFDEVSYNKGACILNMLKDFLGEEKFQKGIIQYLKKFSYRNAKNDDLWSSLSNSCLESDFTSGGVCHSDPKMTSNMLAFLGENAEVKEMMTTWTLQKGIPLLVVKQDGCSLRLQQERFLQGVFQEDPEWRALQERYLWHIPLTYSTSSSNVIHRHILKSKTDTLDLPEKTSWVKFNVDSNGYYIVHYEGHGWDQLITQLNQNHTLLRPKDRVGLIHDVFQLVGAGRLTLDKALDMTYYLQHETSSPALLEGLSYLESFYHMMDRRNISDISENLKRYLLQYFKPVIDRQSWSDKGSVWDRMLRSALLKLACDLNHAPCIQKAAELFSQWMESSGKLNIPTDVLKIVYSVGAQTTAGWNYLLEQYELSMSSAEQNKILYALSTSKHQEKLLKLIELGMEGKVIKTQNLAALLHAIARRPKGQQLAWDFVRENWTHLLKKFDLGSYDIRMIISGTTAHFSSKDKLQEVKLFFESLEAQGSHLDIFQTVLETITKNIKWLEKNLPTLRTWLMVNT
Sequence of Neprilysin (Homo sapiens) (P08473 whole entry): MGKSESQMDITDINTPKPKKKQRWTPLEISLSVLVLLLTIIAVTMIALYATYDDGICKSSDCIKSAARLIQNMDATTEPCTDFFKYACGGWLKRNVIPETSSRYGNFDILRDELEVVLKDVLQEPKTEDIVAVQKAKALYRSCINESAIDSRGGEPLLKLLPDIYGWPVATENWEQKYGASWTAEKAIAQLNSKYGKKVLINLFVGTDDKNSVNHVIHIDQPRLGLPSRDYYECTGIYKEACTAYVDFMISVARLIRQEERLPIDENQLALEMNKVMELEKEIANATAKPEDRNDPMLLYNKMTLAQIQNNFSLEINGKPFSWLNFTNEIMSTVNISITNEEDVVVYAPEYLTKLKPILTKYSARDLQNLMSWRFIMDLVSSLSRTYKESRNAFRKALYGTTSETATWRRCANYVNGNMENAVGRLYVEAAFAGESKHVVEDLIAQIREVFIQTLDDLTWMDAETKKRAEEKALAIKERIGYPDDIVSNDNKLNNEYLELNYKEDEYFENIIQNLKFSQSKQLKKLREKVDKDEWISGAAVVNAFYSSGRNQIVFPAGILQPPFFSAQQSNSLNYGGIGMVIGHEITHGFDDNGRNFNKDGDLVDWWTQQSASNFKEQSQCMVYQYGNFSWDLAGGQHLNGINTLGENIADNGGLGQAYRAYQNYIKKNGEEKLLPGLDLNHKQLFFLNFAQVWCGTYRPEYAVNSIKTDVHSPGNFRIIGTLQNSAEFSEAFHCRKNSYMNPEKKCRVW
Sequence of Disintegrin and metalloproteinase domain-containing protein 17 (Homo sapiens) (P78536 whole entry, the tested form may be a part): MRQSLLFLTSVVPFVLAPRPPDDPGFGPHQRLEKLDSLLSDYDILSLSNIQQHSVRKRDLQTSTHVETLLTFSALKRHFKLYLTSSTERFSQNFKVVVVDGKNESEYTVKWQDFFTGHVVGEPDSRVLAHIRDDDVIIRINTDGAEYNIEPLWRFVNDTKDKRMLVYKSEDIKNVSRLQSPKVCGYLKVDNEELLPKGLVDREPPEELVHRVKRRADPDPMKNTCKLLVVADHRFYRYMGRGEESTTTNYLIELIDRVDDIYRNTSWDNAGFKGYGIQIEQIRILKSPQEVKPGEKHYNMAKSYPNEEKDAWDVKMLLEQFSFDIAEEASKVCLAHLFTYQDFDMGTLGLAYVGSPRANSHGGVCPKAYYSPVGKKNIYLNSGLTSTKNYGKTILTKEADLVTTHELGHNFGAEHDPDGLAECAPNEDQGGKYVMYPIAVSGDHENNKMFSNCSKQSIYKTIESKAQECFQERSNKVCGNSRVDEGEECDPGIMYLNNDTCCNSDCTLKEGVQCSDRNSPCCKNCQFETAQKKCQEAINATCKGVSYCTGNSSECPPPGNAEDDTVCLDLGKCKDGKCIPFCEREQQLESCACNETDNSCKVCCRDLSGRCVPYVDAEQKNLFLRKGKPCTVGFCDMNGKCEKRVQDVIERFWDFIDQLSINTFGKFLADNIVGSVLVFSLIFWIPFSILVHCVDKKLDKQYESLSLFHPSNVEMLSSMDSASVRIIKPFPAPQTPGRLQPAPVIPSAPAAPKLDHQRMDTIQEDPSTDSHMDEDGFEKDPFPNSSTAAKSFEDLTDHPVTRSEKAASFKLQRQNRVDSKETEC
Sequence of 72 kDa type IV collagenase (Homo sapiens) (P08253 110-660 limits assumed): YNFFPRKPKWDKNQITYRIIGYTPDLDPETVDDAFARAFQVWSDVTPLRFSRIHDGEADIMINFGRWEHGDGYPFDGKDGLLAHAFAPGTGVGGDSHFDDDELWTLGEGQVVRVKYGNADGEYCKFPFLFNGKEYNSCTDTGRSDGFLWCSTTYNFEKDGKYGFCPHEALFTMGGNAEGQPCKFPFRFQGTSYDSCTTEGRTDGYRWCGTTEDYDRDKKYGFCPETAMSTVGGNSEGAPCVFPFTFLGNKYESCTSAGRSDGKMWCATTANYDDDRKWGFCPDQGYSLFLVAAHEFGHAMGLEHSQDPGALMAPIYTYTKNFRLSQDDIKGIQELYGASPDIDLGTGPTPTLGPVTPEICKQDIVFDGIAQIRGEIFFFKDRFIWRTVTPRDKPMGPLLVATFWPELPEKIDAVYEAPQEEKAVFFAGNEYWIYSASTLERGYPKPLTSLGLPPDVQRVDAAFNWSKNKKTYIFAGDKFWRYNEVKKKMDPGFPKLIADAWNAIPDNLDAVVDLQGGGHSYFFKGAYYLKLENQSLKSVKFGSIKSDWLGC
Sequence of Matrix metalloproteinase-16 (Homo sapiens) (P51512 whole entry): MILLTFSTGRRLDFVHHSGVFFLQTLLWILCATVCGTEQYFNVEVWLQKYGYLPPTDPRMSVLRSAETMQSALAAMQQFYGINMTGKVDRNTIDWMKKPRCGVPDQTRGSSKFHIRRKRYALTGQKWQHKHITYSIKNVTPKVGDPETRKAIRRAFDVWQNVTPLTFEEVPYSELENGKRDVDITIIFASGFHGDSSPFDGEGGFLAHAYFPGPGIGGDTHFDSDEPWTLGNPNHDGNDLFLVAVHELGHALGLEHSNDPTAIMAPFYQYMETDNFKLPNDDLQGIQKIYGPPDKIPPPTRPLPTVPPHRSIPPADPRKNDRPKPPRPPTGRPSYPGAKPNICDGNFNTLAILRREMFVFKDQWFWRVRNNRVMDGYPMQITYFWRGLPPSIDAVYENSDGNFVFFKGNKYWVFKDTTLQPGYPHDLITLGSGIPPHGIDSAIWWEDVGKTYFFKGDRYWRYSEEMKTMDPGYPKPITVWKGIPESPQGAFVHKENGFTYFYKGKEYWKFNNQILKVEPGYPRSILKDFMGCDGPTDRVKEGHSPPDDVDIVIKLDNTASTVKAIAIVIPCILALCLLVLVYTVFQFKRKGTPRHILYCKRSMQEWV
Sequence of Macrophage metalloelastase (Homo sapiens) (P39900 106-470 limits assumed): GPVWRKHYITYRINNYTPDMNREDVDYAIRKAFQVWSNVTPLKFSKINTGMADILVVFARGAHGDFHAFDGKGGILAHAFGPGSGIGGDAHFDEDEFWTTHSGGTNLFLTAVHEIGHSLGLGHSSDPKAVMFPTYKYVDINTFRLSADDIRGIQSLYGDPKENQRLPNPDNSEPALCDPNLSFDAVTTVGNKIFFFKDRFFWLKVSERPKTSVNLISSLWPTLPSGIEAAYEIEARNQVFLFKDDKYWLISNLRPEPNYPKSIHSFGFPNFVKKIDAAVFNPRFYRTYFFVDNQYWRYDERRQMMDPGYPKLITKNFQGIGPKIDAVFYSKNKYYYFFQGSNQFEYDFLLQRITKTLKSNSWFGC

`Oc1nc(SCc2ccc(Cl)cc2)nc2c1CCC2`: the outcome in experiment [1], in [2], in experiment [3], in [4], in experiment [5] and in [6] was inactive. The outcome in experiment [8], in experiment [9], in [10] and in experiment [11] was inactive. In [7], the IC50 is over 100 µM.
Regarding `COc1ccc(CSc2nc(C)cc(O)n2)cc1`, the outcome in experiment [1], in experiment [2], in experiment [3], in experiment [4], in [5] and in [6] was inactive. Besides, the result in [8], in experiment [9], in experiment [10] and in [11] was inactive. For the same compound, in experiment [7], the IC50 was over 100 µM.

By IC50 is commonly meant the concentration needed to halve the response being measured.

Source of the values: ChEMBL document CHEMBL1140994, “Ranking the selectivity of PubChem screening hits by activity-based protein profiling: MMP13 as a case study” (Bioorg Med Chem, 2009).
